ChEMBL document CHEMBL1121685, “Development of new mitomycin C and porfiromycin analogues” (J Med Chem, 1981)

Experiments:
Mus musculus [1] = experiment: Effect of compound on total white blood cell count in BDG1 male mice, after intraperitoneal administration at a dose of 2.24 mg/kg on day 3; type: functional
Outline: (§1)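 Single ip dose given on day 0 to BDG1 male mice over a descending dose series. Total white blood cell count is expressed as % change from untreated control on days 3, 5 and 7. Significance is flagged at p ≤ 0.05 and p ≤ 0.01.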

Mus musculus [2] = experiment: Effect of compound on total white blood cell count in BDG1 male mice, after intraperitoneal administration at a dose of 2.24 mg/kg on day 7; type: functional; outline: as §1
Mus musculus [3] = experiment: Effect of compound on total white blood cell count in BDG1 male mice, after intraperitoneal administration at a dose of 2.24 mg/kg on day 5; type: functional; outline: as §1
Mus musculus [4] = experiment: Effect of compound on total white blood cell count in BDG1 male mice, after intraperitoneal administration at a dose of 5.3 mg/kg on day 3; type: functional
Outline: (§2)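 Single ip dose given on day 0 to BDG₁ male mice. Total white blood cell count measured on days 3, 5 and 7, expressed as % change from control. Highest dose was at the LD₅₀, or at twice the optimal dose where so footnoted. Significance reported at p ≤ 0.05 and p ≤ 0.01. D marks death of one or more mice.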

Mus musculus [5] = experiment: Effect of compound on total white blood cell count in BDG1 male mice, after intraperitoneal administration at a dose of 5.3 mg/kg on day 5; type: functional; outline: as §2
Mus musculus [6] = experiment: Effect of compound on total white blood cell count in BDG1 male mice, after intraperitoneal administration at a dose of 3.98 mg/kg on day 5; type: functional; outline: as §1
Mus musculus [7] = experiment: Effect of compound on total white blood cell count in BDG1 male mice, after intraperitoneal administration at a dose of 3.98 mg/kg on day 7; type: functional; outline: as §1
Mus musculus [8] = experiment: Effect of compound on total white blood cell count in BDG1 male mice, after intraperitoneal administration at a dose of 3.98 mg/kg on day 3; type: functional; outline: as §1
Mus musculus [9] = experiment: Effect of compound on total white blood cell count in BDG1 male mice, after intraperitoneal administration at a dose of 2.98 mg/kg on day 3; type: functional; outline: as §1
Mus musculus [10] = experiment: Effect of compound on total white blood cell count in BDG1 male mice, after intraperitoneal administration at a dose of 2.98 mg/kg on day 5; type: functional; outline: as §1
Mus musculus [11] = experiment: Effect of compound on total white blood cell count in BDG1 male mice, after intraperitoneal administration at a dose of 2.98 mg/kg on day 7; type: functional; outline: as §1
Mus musculus [12] = experiment: Effect of compound on total white blood cell count in BDG1 male mice, after intraperitoneal administration at a dose of 5.3 mg/kg on day 7; type: functional; outline: as §2
Mus musculus [13] = experiment: Minimum effective dose that show activity against P-388 murine leukemia cells in CDF1 female mice, after intraperitoneal administration (optimal dose is 3.2 mg/kg); type: functional; conditions: P388, ip, read-out: MED
Outline: (§3)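 10⁶ P-388 ascites cells implanted ip in CDF₁ female mice. Six mice per dose, 10 saline-injected controls, and a concurrent mitomycin C reference group. %T/C = median survival time of treated/control × 100. MED is the lowest dose giving %T/C > 125. Therapeutic ratio = optimal dose/MED.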

Mus musculus [14] = experiment: Antitumor activity against P-388 murine leukemia cells in CDF1 female mice after intraperitoneal administration at the specified optimal dose of 3.2 mg/kg; type: functional
[15] = Therapeutic ratio is expressed as ratio of optimal dose and minimum effective dose; type: ADME; conditions: mouse; read-out: TR; outline: as §3
Mus musculus [16] = experiment: Effect of compound on total white blood cell count in BDG1 male mice, after intraperitoneal administration at a dose of 68.0 mg/kg on day 3; type: functional; outline: as §2
Mus musculus [17] = experiment: Effect of compound on total white blood cell count in BDG1 male mice, after intraperitoneal administration at a dose of 68.0 mg/kg on day 5; type: functional; outline: as §2
Mus musculus [18] = experiment: Effect of compound on total white blood cell count in BDG1 male mice, after intraperitoneal administration at a dose of 68.0 mg/kg on day 7; type: functional; outline: as §2
Mus musculus [19] = experiment: Effect of compound on total white blood cell count in BDG1 male mice, after intraperitoneal administration at a dose of 51 mg/kg on day 5; type: functional; outline: as §2
Mus musculus [20] = experiment: Effect of compound on total white blood cell count in BDG1 male mice, after intraperitoneal administration at a dose of 51 mg/kg on day 3; type: functional; outline: as §2
Mus musculus [21] = experiment: Effect of compound on total white blood cell count in BDG1 male mice, after intraperitoneal administration at a dose of 51 mg/kg on day 7; type: functional; outline: as §2
Mus musculus [22] = experiment: Antitumor activity against P-388 murine leukemia cells in CDF1 female mice after intraperitoneal administration at the specified optimal dose of 12.8 mg/kg; type: functional
Mus musculus [23] = experiment: Effect of compound on total white blood cell count in BDG1 male mice, after intraperitoneal administration at a dose of 12.8 mg/kg on day 7; type: functional; outline: as §1
Mus musculus [24] = experiment: Effect of compound on total white blood cell count in BDG1 male mice, after intraperitoneal administration at a dose of 12.8 mg/kg on day 3; type: functional
Outline: (§4)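 BDG₁ male mice received a single ip dose on day 0. The dose series topped out at the LD₅₀ level, or at twice the optimal dose for some agents. Total white blood cell count was taken on days 3, 5 and 7 and expressed as % change from untreated controls. Significance was set at p ≤ 0.05 or p ≤ 0.01.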

Mus musculus [25] = experiment: Effect of compound on total white blood cell count in BDG1 male mice, after intraperitoneal administration at a dose of 12.8 mg/kg on day 5; type: functional; outline: as §4
Mus musculus [26] = experiment: Effect of compound on total white blood cell count in BDG1 male mice, after intraperitoneal administration at a dose of 25.6 mg/kg on day 3 (highest dose was twice the optimal dose); type: functional
Mus musculus [27] = experiment: Effect of compound on total white blood cell count in BDG1 male mice, after intraperitoneal administration at a dose of 25.6 mg/kg on day 5 (highest dose was twice the optimal dose); type: functional
Mus musculus [28] = experiment: Effect of compound on total white blood cell count in BDG1 male mice, after intraperitoneal administration at a dose of 25.6 mg/kg on day 7 (highest dose was twice the optimal dose); type: functional
Mus musculus [29] = experiment: Minimum effective dose that show activity against P-388 murine leukemia cells in CDF1 female mice, after intraperitoneal administration (optimal dose is 12.8 mg/kg); type: functional; conditions: P388, ip, read-out: MED; outline: as §3

`COC12[C@@H](COC(N)=O)C3=C(C(=O)C(C)=C(N4CC4)C3=O)N1C[C@@H]1[C@H]2N1C` (some centres not stated) showed a Change (Mus musculus [1]) of 1%, a Change (Mus musculus [2]) of 39% and a Change (Mus musculus [3]) of 11%. It also gave a Change (Mus musculus [4]) of -15%, a Change (Mus musculus [5]) of -20% and a Change (Mus musculus [6]) of -17%. It also gave a Change (Mus musculus [7]) of 7%, a Change (Mus musculus [8]) of -12.3% and a Change (Mus musculus [9]) of 5%. For the same compound, the Change (Mus musculus [10]) was 25%, the Change (Mus musculus [11]) was 31% and the Change (Mus musculus [12]) was -13%. The minimal effective dose (Mus musculus [13]) was 0.2 mg/kg, the T/C (Mus musculus [14]) was 248% and the selectivity ratio [15] was 16.
In the case of `COC12[C@@H]3N[C@@H]3CN1C1=C(C(=O)C(NCCCl)=C(C)C1=O)[C@@H]2COC(N)=O` (some centres not stated), the Change (Mus musculus [16]) was -71%, the Change (Mus musculus [17]) was -63% and the Change (Mus musculus [18]) was -35%. It also gave a Change (Mus musculus [19]) of -61%, a Change (Mus musculus [20]) of -55% and a Change (Mus musculus [21]) of -23%. It also gave a T/C (Mus musculus [22]) of 190% and a selectivity ratio [15] of 8.
In the case of `COC12[C@@H]3N[C@@H]3CN1C1=C(C(=O)C(NCc3cccs3)=C(C)C1=O)[C@@H]2COC(N)=O` (some centres not stated), the Change (Mus musculus [23]) was -2%, the Change (Mus musculus [24]) was -26% and the Change (Mus musculus [25]) was -5%. The Change (Mus musculus [26]) was -32%, the Change (Mus musculus [27]) was -33% and the Change (Mus musculus [28]) was -11%. The minimal effective dose (Mus musculus [29]) was 3.2 mg/kg, the T/C (Mus musculus [22]) was 167% and the selectivity ratio [15] was 4.
